Source: ChEMBL document CHEMBL3751740, “New MKLP-2 inhibitors in the paprotrain series: Design, synthesis and biological evaluations” (Bioorg Med Chem, 2016)
Activity calls are given as the source filed them. The rule behind the calls is not given here.

Legend:
[1] = species on record: Ovis aries; assay: Inhibition of sheep brain tubulin polymerization by UV spectrophotometric analysis; set-up: concentration or dose not given beside the values
In short: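 Tubulin purified from sheep brain by two assembly/disassembly cycles, about 2–3 mg/mL in 0.1 M MES, 0.5 mM MgCl2, 1 mM EGTA, 1 mM GTP, pH 6.6. Compound in DMSO added at 0 °C, then moved to a 37 °C thermostated cell. Assembly followed by turbidity at 350 nm for a few min.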

[2] = species on record: Ovis aries; assay: Induction of sheep brain microtubule disassembly by UV spectrophotometric analysis
In short: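 Sheep brain tubulin, purified by two assembly/disassembly cycles and held in MES buffer with GTP at pH 6.6, was polymerized at 37 °C for 10 min. Compound was then added to the MTs at 0 °C and depolymerization was followed over the next few minutes by turbidity at 350 nm.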

[3] = molecular target: T1, Kinesin-like protein KIF20A (Homo sapiens, UniProt O95235); assay: Inhibition of N-terminal MKLP2 (56 to 505 residues) ATPase basal activity isolated from human hepatocellular carcinoma cells by pyruvate kinase/lactate dehydrogenase enzyme linked assay
T1 sequence (O95235 whole entry): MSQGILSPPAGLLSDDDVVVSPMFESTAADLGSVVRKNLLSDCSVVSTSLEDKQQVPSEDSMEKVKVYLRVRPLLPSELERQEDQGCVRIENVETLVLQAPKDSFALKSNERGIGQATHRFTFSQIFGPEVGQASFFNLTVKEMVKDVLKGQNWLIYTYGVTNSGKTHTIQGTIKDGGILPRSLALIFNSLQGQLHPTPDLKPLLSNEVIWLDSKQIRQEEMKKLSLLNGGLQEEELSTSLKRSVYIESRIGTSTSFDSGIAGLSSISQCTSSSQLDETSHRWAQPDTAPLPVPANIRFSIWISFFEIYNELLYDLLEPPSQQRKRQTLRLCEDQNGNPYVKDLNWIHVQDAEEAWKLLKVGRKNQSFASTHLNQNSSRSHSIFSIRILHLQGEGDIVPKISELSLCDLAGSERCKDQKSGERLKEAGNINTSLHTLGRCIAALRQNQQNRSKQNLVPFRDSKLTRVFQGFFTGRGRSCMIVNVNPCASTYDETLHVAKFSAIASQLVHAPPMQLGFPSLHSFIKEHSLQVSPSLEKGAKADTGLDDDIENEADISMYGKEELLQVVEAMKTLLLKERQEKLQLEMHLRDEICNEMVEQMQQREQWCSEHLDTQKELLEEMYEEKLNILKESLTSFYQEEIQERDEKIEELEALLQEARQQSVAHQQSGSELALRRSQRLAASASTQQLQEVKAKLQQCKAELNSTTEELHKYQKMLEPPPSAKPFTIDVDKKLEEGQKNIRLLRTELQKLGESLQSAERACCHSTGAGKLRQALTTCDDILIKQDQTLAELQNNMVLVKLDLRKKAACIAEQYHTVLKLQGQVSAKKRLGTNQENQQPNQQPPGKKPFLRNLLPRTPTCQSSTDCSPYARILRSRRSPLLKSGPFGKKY

[4] = molecular target: T1, Kinesin-like protein KIF20A; assay: Inhibition of microtubule-stimulated N-terminal MKLP-2 (56 to 505 residues) ATPase activity isolated from human hepatocellular carcinoma cells by pyruvate kinase/lactate dehydrogenase enzyme linked assay; settings: read-out: IC50
[5] = test system: KB; assay: Growth inhibition of human KB cells at 10 uM after 72 hrs by MTS assay; format: functional; settings: read-out: GI
In short: (§1)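 KB cells were grown in DMEM with 25 mM glucose and 10% FCS at 37 °C, 5% CO2, and seeded at 500 cells/well. 24 h later, compound in DMSO (1% final) was added at 10 µM or 1 µM for 72 h; controls received DMSO alone. Runs were in duplicate. Viable cells were read with MTS at 490 nm.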

[6] = molecular target: Centromere-associated protein E (Homo sapiens) (UniProt Q02224); assay: Inhibition of porcine brain microtubule-stimulated human recombinant GST-tagged CENP-E ATPase activity at 1 mM by microplate reader in presence of Mg2+ ATP relative to control
Centromere-associated protein E (Homo sapiens), sequence (Q02224 whole entry, the tested form may be a part): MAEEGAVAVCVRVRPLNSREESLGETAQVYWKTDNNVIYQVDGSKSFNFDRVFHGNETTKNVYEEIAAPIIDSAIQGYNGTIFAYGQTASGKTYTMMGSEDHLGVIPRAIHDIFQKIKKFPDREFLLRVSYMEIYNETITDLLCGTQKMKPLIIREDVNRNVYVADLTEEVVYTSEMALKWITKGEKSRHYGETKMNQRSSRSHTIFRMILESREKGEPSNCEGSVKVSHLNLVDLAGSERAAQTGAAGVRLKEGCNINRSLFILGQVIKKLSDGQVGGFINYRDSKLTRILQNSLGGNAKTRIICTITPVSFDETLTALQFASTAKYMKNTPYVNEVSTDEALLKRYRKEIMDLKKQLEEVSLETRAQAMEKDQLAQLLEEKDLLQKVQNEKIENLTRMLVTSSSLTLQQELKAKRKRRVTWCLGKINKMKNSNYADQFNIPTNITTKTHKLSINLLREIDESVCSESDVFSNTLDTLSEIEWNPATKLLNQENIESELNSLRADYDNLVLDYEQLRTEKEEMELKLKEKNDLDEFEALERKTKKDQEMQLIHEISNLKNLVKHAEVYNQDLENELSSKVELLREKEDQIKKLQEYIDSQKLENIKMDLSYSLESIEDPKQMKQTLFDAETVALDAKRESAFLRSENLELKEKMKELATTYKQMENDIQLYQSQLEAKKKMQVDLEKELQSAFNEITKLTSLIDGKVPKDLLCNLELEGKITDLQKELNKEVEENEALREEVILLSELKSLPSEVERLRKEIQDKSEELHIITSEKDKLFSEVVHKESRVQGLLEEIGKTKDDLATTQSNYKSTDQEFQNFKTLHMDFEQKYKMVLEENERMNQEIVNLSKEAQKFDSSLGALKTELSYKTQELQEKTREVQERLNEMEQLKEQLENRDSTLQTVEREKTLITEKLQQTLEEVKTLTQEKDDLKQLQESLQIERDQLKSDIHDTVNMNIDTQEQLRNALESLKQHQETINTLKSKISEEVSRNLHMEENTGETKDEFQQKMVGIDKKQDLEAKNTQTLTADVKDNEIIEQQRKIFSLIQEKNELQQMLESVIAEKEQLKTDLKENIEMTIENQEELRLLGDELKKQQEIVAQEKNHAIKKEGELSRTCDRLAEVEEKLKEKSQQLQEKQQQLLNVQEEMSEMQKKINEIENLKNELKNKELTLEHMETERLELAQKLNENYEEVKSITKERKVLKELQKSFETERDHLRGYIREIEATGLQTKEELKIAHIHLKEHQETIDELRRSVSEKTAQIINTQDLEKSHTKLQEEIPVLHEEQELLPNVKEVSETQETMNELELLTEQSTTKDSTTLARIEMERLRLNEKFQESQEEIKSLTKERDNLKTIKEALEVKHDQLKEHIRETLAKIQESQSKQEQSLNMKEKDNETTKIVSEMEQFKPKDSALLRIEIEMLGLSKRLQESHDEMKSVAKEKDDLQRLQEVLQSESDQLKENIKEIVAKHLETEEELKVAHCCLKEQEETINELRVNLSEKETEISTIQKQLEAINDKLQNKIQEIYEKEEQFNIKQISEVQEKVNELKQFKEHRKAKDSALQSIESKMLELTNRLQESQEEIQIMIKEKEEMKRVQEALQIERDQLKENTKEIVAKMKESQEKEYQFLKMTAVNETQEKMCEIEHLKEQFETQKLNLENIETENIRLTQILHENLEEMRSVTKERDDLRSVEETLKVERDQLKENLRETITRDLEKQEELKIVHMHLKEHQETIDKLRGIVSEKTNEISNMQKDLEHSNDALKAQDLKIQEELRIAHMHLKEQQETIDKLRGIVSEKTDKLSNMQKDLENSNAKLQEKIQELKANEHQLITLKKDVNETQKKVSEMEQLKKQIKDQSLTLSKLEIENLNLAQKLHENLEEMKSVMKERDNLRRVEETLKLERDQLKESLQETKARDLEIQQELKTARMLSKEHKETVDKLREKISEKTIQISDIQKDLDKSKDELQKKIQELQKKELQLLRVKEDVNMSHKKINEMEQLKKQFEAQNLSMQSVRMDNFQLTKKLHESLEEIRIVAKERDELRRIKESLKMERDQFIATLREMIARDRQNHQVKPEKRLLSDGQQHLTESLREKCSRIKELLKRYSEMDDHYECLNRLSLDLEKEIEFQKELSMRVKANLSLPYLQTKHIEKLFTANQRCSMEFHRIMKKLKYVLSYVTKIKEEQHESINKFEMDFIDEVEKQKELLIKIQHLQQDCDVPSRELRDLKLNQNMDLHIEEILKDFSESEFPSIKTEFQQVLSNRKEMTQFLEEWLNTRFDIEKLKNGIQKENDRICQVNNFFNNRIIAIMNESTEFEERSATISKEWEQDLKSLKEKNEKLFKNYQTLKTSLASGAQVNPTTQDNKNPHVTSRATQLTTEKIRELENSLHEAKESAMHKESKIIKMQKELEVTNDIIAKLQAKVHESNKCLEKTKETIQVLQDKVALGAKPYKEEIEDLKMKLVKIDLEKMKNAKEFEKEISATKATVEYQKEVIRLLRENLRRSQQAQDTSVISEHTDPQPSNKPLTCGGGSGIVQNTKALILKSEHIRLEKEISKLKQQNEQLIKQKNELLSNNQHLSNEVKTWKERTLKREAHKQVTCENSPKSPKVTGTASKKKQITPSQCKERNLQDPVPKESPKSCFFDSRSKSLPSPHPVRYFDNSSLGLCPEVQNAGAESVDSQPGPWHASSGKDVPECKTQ
In short: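 Motor domain at 15 µM final, in 7.5 mM PIPES-NaOH pH 7.0 with […], 10 µM Taxol, ELIPA 1 and 2 reagents and 1.25 mg/mL microtubules. AMP-PNP, a slowly hydrolysable ATP analog and general ATPase inhibitor, tested at 1 mM. Reaction started with 1 mM Mg2+ATP at 22 °C and read kinetically at 360 nm. Run in triplicate.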

[7] = Growth inhibition of human PK59 cells incubated for 4 days by WST-1 assay; format: functional; settings: PK-59, 96 h
In short: (§2)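 Cells were kept at 37 °C under 5% CO2 and plated on day 0 at 500–5000 cells/well. On day 1 they received ten concentrations from 0.0025 to 50 µM (final), in triplicate. On day 4 WST-1 was added, followed by 30 min–4 h incubation and absorbance at 450 nm. GI50 is the concentration killing 50% of cells.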

[8] = test system: HepG2; assay: Growth inhibition of human HepG2 cells incubated for 4 days by WST-1 assay; format: functional; settings: HepG2, 96 h; in short: as §2
[9] = test system: KB; assay: Growth inhibition of human KB cells at 1 uM after 72 hrs by MTS assay; format: functional; settings: read-out: GI; in short: as §1

## COc1cccc2[nH]cc(/C(C#N)=C/c3cccnc3)c12
[1]
  inhibition: inactive
[2]
  Activity: inactive
[3]; read-out: IC50
  IC50: 4.2 µM
[4]
  IC50: 3.3 µM
[5]
  inhibition of growth at 10 µM: 27%

## N#C/C(=C\c1cccnc1)c1c[nH]c2ccc(OCc3ccccc3)cc12
[1]; concentration not given here
  inhibition: 12%
[2]
  Activity: inactive
[3]
  IC50: Not Active
[4]
  IC50: 1.3 µM
[5]
  inhibition of growth at 10 µM: 57%

## Nc1ncnc2c1ncn2[C@@H]1O[C@H](COP(=O)(O)OP(=O)(O)NP(=O)(O)O)[C@@H](O)[C@H]1O
[6]
  inhibition: > 30%

## COc1ccc2[nH]cc(/C(C#N)=C/c3cccnc3)c2c1
[1]
  inhibition: inactive
[3]; read-out: IC50
  IC50: 1.2 µM
[4]
  IC50: 0.23 µM
[7]
  GI50: > 50 µM
[5]
  inhibition of growth at 10 µM: 57%
[8]
  GI50: > 50 µM

## COc1ccc2c(/C(C#N)=C/c3cccnc3)c[nH]c2c1
[1]; concentration not given here
  inhibition: 54%
[2]
  Activity: inactive
[3]; read-out: IC50
  IC50: 5.6 µM
[4]
  IC50: 5.4 µM
[5]
  inhibition of growth at 10 µM: 87%
[9]
  inhibition of growth at 1 µM: 78%

## N#C/C(=C\c1ccc2c(c1)OCO2)c1c[nH]c2ccccc12
[1]; concentration not given here
  inhibition: 35%
[2]
  Activity: inactive
[3]; read-out: IC50
  IC50: 14.3 µM
[4]
  IC50: 5.1 µM
[5]
  inhibition of growth at 10 µM: 100%
[9]
  inhibition of growth at 1 µM: 11%
